Results on four molecules are retold here after ChEMBL document CHEMBL1124320, “2,2-Difluoro-5-hexyne-1,4-diamine: a potent enzyme-activated inhibitor of ornithine decarboxylase” (J Med Chem, 1989).

Data set [1] is described as follows: In vitro inhibition against rat aorta semicarbazide-sensitive amine oxidase. It is filed as tissue-based.
Data set [2] concerns the target T1, S-adenosylmethionine decarboxylase proenzyme (Homo sapiens) (UniProt P17707).
T1 sequence (whole entry): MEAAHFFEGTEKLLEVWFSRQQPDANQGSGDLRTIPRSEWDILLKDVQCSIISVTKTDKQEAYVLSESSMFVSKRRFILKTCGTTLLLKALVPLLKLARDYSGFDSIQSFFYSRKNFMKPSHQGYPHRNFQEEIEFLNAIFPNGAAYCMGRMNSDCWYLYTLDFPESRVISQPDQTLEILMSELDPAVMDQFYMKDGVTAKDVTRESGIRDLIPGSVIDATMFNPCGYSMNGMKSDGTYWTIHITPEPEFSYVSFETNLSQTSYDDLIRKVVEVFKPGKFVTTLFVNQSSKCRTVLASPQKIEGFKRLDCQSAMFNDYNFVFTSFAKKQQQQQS

Data set [3] addresses ornithine decarboxylase (Rattus norvegicus) (UniProt P09057). Nature of the data set: Time of half-inactivation of ornithine decarboxylase extrapolated to infinite inhibitor concentration was determined. The conditions noted are these: in vitro.
Another data set concerns the target T2, Ornithine decarboxylase (Rattus norvegicus, UniProt P09057).
T2 sequence (P09057 whole entry): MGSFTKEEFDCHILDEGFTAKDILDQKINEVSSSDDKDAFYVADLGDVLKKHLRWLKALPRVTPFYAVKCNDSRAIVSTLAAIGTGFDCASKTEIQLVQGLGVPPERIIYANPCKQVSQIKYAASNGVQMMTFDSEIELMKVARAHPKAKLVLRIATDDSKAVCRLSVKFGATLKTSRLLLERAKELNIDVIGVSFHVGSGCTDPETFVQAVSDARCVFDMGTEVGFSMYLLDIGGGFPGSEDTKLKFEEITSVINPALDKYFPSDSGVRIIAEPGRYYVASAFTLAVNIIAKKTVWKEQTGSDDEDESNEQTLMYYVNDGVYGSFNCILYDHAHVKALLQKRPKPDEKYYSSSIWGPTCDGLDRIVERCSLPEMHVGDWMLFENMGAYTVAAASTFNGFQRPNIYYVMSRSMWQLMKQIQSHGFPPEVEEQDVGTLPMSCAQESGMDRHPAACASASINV
Nature of the data set: In vitro inhibition against ornithine decarboxylase. In outline: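 Time-dependent inactivation of partially purified rat liver ODC (thioacetamide-induced, acid treatment at pH 4.6). Enzyme incubated at 37 °C in 30 mM phosphate pH 7.1, 5 mM DTT and 0.1 mM pyridoxal phosphate with varied inhibitor concentrations. Aliquots were assayed at intervals. Half-inactivation times were plotted against 1/[I] (Kitz–Wilson, least-squares fit) to give apparent K_I and τ1/2.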

By Ki is commonly meant the equilibrium dissociation constant of an inhibitor or competing ligand from its target. Regarding `C#CC(N)CC(F)(F)CN` (stereo unspecified), the inhibition constant (Ki) in data set [1] came out at 100 nM. That is a sub-micromolar value.

In turn, `NCCCCN` had a Ka in data set [2] of 16 µM.

Take `C#C[C@@H](N)CC[C@H](C)N`: in data set [3], the half-inactivation time was 1.7 min. For the same molecule, the Ki on Ornithine decarboxylase worked out at 3000 nM.

With `NCCCC(N)(CF)C(=O)O` (stereo unspecified), in data set [3], the half-inactivation time is 2.6 min. Moreover, on Ornithine decarboxylase, the Ki was determined as 2700 nM.
